# CTSL1 counter – blocks F. hepatica cathepsin L1 in PFM18AAP counter-screen | actives 0.49% (n = 300,000) | inhibition, % at 5.96 µM | recombinant F. hepatica cathepsin L1, Z-Leu-Arg-MCA fluorescence;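 active means inhibition above the mean of all tested compounds plus 3 SD, set per screening campaign, cut at about 17% in these data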;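 further: 0% = plate median of test compound wells and 100% = 1 µM Z-Phe-Ala-diazomethylketone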
# UCH37 inh – blocks the human deubiquitinase UCH37; Q9Y5K5; purified proteasome/UCH37, Ub-AMC cleavage fluorescence; actives 0.33% (n = 330,000); inhibition, % (test concentration not listed);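 active means mean inhibition over replicate wells above about 20%, limit read from the data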;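 further: 0% = compound-free wells with enzyme and 100% = wells lacking proteasome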
# Target sequence (Q9Y5K5 whole entry, looked up): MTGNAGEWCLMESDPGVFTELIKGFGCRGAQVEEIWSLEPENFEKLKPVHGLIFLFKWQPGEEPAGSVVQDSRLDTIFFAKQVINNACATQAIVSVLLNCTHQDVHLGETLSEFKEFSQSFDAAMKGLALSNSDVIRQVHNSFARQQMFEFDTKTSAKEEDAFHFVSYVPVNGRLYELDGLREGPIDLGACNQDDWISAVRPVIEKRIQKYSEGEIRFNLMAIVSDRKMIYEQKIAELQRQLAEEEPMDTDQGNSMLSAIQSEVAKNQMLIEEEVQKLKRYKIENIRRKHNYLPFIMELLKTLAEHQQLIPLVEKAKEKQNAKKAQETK
#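 system = Proteasome-associated human UCH37 deubiquitinase | amount = 0.15 nM proteasome as dispensed | medium = pH 7.4 Tris-HCl (50 mM) with ovalbumin, ATP-MgCl2, DTT | incubation = 30 min preincubation with enzyme, 25 min cleavage at room temperature | detection = AMC fluorescence 355/460 nm | read-out basis = percent inhibition | controls = no-proteasome and no-compound wells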
# PKA-R1A act – activates the PKA-R1A holoenzyme complex | P00514+P68181 | PKA-R1A dissociation, Cy5-IP20 fluorescence polarization; scaled: DMSO 0%, 113 µM cGMP 100% | activation, % at 11.4 µM | actives 0.083% (n = 340,000);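 active means percent activation above the mean of all tested compounds plus 3 SD, cut at about 19% in these data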;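 further: higher means more PKAc released from R1A so a rise in polarization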
# PKA-R2B act – activators of human PKA-R2B complex. P22694+P31323. PKA-R2B holoenzyme dissociation, Cy5-IP20 fluorescence polarization; R2B truncated from residue 108, S112A mutant; 0% DMSO only, 100% 113 µM cGMP. activation, % at 11.4 µM. actives 0.079% (n = 340,000). AID 504700;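 active means activation above a cutoff set at the mean over all compounds plus 3 SD, cut at about 18% in these data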;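 further: higher means more holoenzyme dissociation and a rise in polarization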
# aDG glyco act – alpha-DG glycosylation activation. Pro5-aDG cells, alpha-DG glycosylation AlphaScreen (IIH6); 0% Pro5, 100% B10-LARGE cell signal. activation, % at 10 µM. actives 0.22% (n = 360,000). AID 624168;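 active means activation of at least 8% versus controls, or a plate z-score of at least 8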;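 further: Pro5 are CHO cells carrying HIG-tagged alpha-DG that lacks glycosylation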
# Starred values were filed as active, the others as inactive; i = inactive; nt = not tested or not shown. This is a sample that favours compounds with a hit; in the whole collection about 0.94% have one here.
SMILES,CTSL1 counter,UCH37 inh,PKA-R1A act,PKA-R2B act,aDG glyco act
CC(=NNC(=O)Cc1c(C)[nH][nH]c1=O)c1cccc(Br)c1,nt,1.3,nt,nt,nt
Brc1ccc(NN=C(N=Nc2nn[nH]n2)c2ccccc2)cc1,nt,22.0*,nt,nt,nt
CSc1ccccc1C(=O)N(C)Cc1ccccc1,-1.9,4.3,4.7,1.5,-0.2
N#CC(C#N)=C1C=C2C=C(N3CCCCCC3)CCC2CC1 (centres undefined),nt,4.5,4.5,-3.6,-0.5
COc1ccccc1N=Cc1nc(-c2ccccc2)oc1OC(C)=O,17.2*,1.3,4.1,-10.4,0.2
O=C(O)c1cccc(-n2cccc2/C=C2/NC(=O)N(c3ccc(Cl)cc3)C2=O)c1,nt,27.4*,-6.6,4.6,-0.1
O=C(CSc1nnnn1-c1ccccc1)CSc1nnnn1-c1ccccc1,22.1*,0.8,-16.6,4.0,0.2
CC1CCN(N=Nc2nc3c([nH]2)c(=O)n(C)c(=O)n3C)CC1,nt,16.8,-5.3,-12.0,-0.1
O=C(CSc1nnc(C2COc3ccccc3O2)o1)N1CCCC1 (centres undefined),-5.4,1.3,-13.9,-15.9,-0.3
O=C(CSc1nnnn1-c1ccc2c(c1)OCCO2)OC1CCCCC1,78.0*,0.6,-5.4,-10.6,0.2
O=C1C(=O)N(CCCN2CCOCC2)C(c2ccc(F)cc2)/C1=C(/O)c1ccccc1 (centres undefined),-0.3,23.1*,0.1,-7.9,-0.1
COc1ccc(NS(=O)(=O)c2cccc(C(=O)N(C)Cc3cccs3)c2)cc1,26.7*,3.0,-0.2,-0.1,0.5
Cc1cc(C)c2sc(N(CCN(C)C)C(=O)CCS(=O)(=O)c3ccccc3)nc2c1,13.6,7.2,-3.9,-3.5,0.1
Cc1nc2c(-c3ccc(F)cc3)cnn2c(N)c1-c1ccccc1,19.2*,-99.3,-12.3,-12.2,0.7
COc1cc(C=NNC(=O)CNC(=O)c2ccc3c(c2)OCCO3)ccc1O,nt,-2.8,nt,nt,nt
COC(=O)CN(C#N)c1nc(N(C)C)nc(N(C)C)n1,21.1*,4.8,-6.2,-4.0,0.2
CC(=NNC(=O)c1ccc(Br)cc1)c1cccnc1,nt,4.4,nt,nt,nt
CN(C)/C=C1\N=C(c2ccccc2)OC1=O,3.6,20.0*,-16.4,-16.3,0.1
COc1ccc(Cc2nnc(SCC(=O)N3CCN(c4ccccc4)CC3)o2)cc1,-6.5,1.6,-1.7,-0.1,0.2
Cc1ccc(C2OC(=O)C=C2c2ccccc2)cc1 (centres undefined),1.5,24.3*,4.4,-4.1,0.4
CS(=O)(=O)c1ccccc1C(=O)NC1CCCc2ccccc21 (centres undefined),20.7*,4.7,-2.3,-5.5,-0.2
COc1ccc2nc3ccccc3nc2c1N,-7.2,10.4,-8.7,4.8,-0.2
Cc1ccccc1C=Nn1c(-c2ccccn2)n[nH]c1=S,nt,1.8,nt,nt,nt
Cc1cc(N(C)N=Cc2ccccc2O)nc(-c2ccccc2O)n1,nt,-16.2,nt,nt,nt
Cc1ccc(/C=N\NC(=O)/C(=C\Nc2nccc(C)n2)NC(=O)c2ccccc2)cc1,21.9*,nt,11.3,11.4,-0.1
SMILES,CTSL1 counter,UCH37 inh,PKA-R1A act,PKA-R2B act,aDG glyco act
O=C(O)CSc1cc(NS(=O)(=O)c2ccc(Br)cc2)c2ccccc2c1O,-4.5,nt,-1.0,1.3,3.4*
CN(C)c1ccc(C=NN2CCN(c3ccccn3)CC2)cc1,nt,9.5,nt,nt,nt
COc1cc(C=NN=C(N)c2nonc2N)ccc1O,nt,11.2,nt,nt,nt
CC1(C)CC(=O)C2=C(C1)c1c(ccc3ccccc13)NC2c1ccc(OCC(=O)O)cc1 (centres undefined),-4.4,i,8.0,5.0,0.1
Cc1ccc(NC(=O)c2sc(N)nc2-c2ccccc2)cc1C,33.6*,-3.2,-6.5,-10.8,-0.3
Cn1c2ccccc2c2nnc(NN)nc21,-1.1,8.3,8.2,6.8,-0.2
Cc1ccc(N2CC(=O)Nc3c(sc4nc(C)cc(C)c34)C2=O)cc1,28.5*,3.7,-5.7,-16.5,0.0
Cc1ccc(C(=O)C2=C(O)C(=O)N(Cc3ccco3)C2c2cccc(Cl)c2)o1 (centres undefined),0.6,nt,-1.0,-2.2,0.2
CC(/C=C/C1(O)C(C)CC(O)CC1(C)C)OC1OC(CO)C(O)C(O)C1O (centres undefined),55.1*,3.3,-3.0,5.1,0.0
CCOC(=O)c1c(C)[nH]c(C(C)=NO)c1C,nt,3.6,nt,nt,nt
O=C(NC1CSCC1=NO)c1ccccc1 (centres undefined),nt,4.4,nt,nt,nt
NC(=NOC(=O)CSc1ccccc1)c1cccc([N+](=O)[O-])c1,nt,3.4,nt,nt,nt
Cc1cc(C)c(S(=O)(=O)/N=C2/C=C(Sc3ncn[nH]3)C(=O)c3ccccc32)cc1C,91.9*,nt,4.3,6.8,-0.7
O=C1CC(CC(=O)N/N=C/c2ccccc2[N+](=O)[O-])=NN1,17.8*,nt,-1.5,2.0,-0.4
Cc1ccc(NS(=O)(=O)c2ccc(C(=O)N3CCN(c4ccccn4)CC3)cc2)cc1,2.0,nt,-14.2,-5.2,6.3*
Cc1nn(C)c(C)c1CN(C)S(=O)(=O)c1ccc(F)cc1,-2.1,3.4,1.1,-12.9,0.5
O=C(NN=Cc1ccccc1F)c1csc2c1CCCC2,nt,0.4,nt,nt,nt
CCOc1ccc(C(=O)CC(C(=O)O)N2CCN(Cc3ccccc3)CC2)cc1 (centres undefined),nt,0.5,-15.9,-5.0,0.3
COC(=O)c1cccc(NC(=O)COc2cccc([N+](=O)[O-])c2)c1,-4.3,32.5*,0.7,0.1,-0.1
Cc1ccc(S(=O)(=O)N=C(Sc2ccccc2)c2ccccc2)cc1,nt,2.3,nt,nt,nt
CCOc1cc(C=NN2CCOCC2)ccc1OCc1ccc(C(=O)OC)o1,nt,3.4,nt,nt,nt
Cc1cc(C)c(OCC(=O)NN=Cc2ccco2)c(C)c1,nt,-0.8,nt,nt,nt
O=C(NCc1ccco1)C1CC(c2ccc(C(F)(F)F)cc2)=NO1 (centres undefined),-0.4,27.2*,-6.3,5.2,0.0
Cc1ccc2[nH]cc(C(=O)CCl)c2c1,60.9*,3.2,-2.5,-3.5,1.4
CCNc1nc(NCC)n2c(SCC(=O)O)nnc2n1,-3.7,34.1*,-5.8,14.1,0.2
COc1ccc(NC(=O)N2CCN(CCC#N)CC2)cc1,16.9*,0.7,-0.9,11.5,-0.1
O=C(O)C(Cc1ccccc1)N1C(=O)/C(=C/C=C/c2ccco2)SC1=S (centres undefined),nt,23.8*,3.1,3.7,0.2
COc1ccc(CN(CCC(c2ccccc2)c2ccco2)C(=O)c2ccco2)cc1 (centres undefined),23.4*,0.8,1.0,7.3,0.1
Cc1cccc(Cn2ncc(Cl)c(Cl)c2=O)c1,1.9,1.4,2.1,-2.0,0.2
CN(C)CCCN(C(=O)CCS(=O)(=O)c1ccccc1)c1nc2cc3c(cc2s1)OCO3,29.4*,3.7,0.7,-1.5,-0.6

# Bioassay records (PubChem BioAssay)
